Legend:
[1] = Solubility at 22 degC in culture medium in presence of 5% fetal calf serum; format: physicochemical; settings: culture medium with 5% fetal calf serum; read-out: solubility
Procedure, shortened: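 Solubility of the HCl salts is determined in culture medium containing 5% fetal calf serum at 22 °C.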

HT-29 [2] = test: Cytotoxicity against human HT-29 cells after 4 hrs under strict hypoxic condition; format: functional, cell-based
HT-29 [3] = test: Hypoxic cytotoxicity ratio, ratio of aerobic IC50 to anoxic IC50 for human HT-29 cells; format: functional
SiHa [4] = test: Cytotoxicity against human SiHa cells after 4 hrs under strict hypoxic condition; format: functional, cell-based
SiHa [5] = test: Hypoxic cytotoxicity ratio, ratio of aerobic IC50 to anoxic IC50 for human SiHa cells; format: functional
HT-29 [6] = test: Drug diffusion coefficient in human HT-29 multicellular layer under 95% oxygen by liquid scintillation counting; format: ADME, cell-based
Procedure, shortened: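 Tissue diffusion coefficient D measured in HT29 multicellular layers held under 95% O₂ to suppress bioreductive metabolism. Reported as ×10⁻⁷ cm²s⁻¹.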

HT-29 [7] = test: Metabolic stability in human HT-29 multicellular layer assessed as apparent first-order rate constant under anoxic condition; format: ADME, cell-based
Procedure, shortened: (§1)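 Stirred single-cell suspensions of anoxic HT29 cells are exposed for 3 h at a drug concentration giving roughly one log kill by 1 h. Clonogenic survival is followed, and extracellular drug is monitored by HPLC. Concentration-time data are fitted for the apparent first-order metabolic rate constant k_met, scaled to MCL cell density. CT₁₀ and M₁₀ (drug metabolized at 10% survival) are interpolated from the fitted PK/PD model.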

HT-29 [8] = test: Cytotoxicity against human HT-29 cells assessed as AUC-time curve providing 10% surviving fraction by clonogenic assay; format: functional
HT-29 [9] = test: Drug metabolism in human HT-29 cells assessed as amount of drug metabolized for one log of cell kill at their CT10 concentration for 1 hr; format: ADME, cell-based; settings: ht-29, 1 h; procedure, shortened: as §1

Row | SMILES | solubility [1] [mM] | IC50 (HT-29 [2]; Homo sapiens, HT-29, 4 h) [nM] | Ratio IC50 (HT-29 [3]) | IC50 (SiHa [4]; Homo sapiens, SiHa, 4 h) [nM] | Ratio IC50 (SiHa [5]) | D (HT-29 [6]) [cm²/s] | Activity (HT-29 [7]) [min⁻¹] | Activity (HT-29 [8]) [µM·h] | Activity (HT-29 [9]) [µM] | IC50 (HT-29 [2]; ht-29) [nM] | IC50 (SiHa [4]; siha) [nM] | Activity (HT-29 [9]; 1 h) [µM]
1 | CCCN(CCC)CCNc1n[n+]([O-])c2cc3c(cc2[n+]1[O-])CCC3 | 20 | 2500 | 77 | 700 | 91 | 1.92e-06 | 1.07 | 31.8 | 3941 | – | – | –
2 | CN(C)CCNc1n[n+]([O-])c2cc3c(cc2[n+]1[O-])CCO3 | > 48 | – | 23 | – | 87 | 4.3e-07 | 3.15 | 18.6 | – | 2400 | 300 | 6732
3 | CN(C)CCNc1n[n+]([O-])c2c3c(ccc2[n+]1[O-])CCC3 | > 54 | 3000 | 67 | 1600 | 99 | 8.4e-07 | 0.74 | 26.3 | 2219 | – | – | –
4 | [O-][n+]1nc(NCCN2CCCCC2)[n+]([O-])c2cc3c(cc21)CCC3 | 1.9 | 5800 | 49 | 1300 | 143 | 1.19e-06 | 1.25 | 15.6 | 2444 | – | – | –
5 | CN(C)CCNc1n[n+]([O-])c2cc3c(cc2[n+]1[O-])CCC3 | > 51 | 2300 | 152 | 700 | 111 | 5.9e-07 | 0.44 | 16 | 815 | – | – | –
